Laboratory results published in publication PMC10413464 (ACS Omega, 2023).
One block for each molecule: values may come before it.

Tests used:
[1] = Ecoil-EGF/hEGF capture on glass slides by ELISA; assay type: binding; conditions: 5 nM hEGF stock, mean ± SD, n = 3
[2] = test system: EGFR phosphorylation; conditions: read-out: EC50 for EGFR phosphorylation in solution; cited from earlier work
[3] = test system: Ecoil-tagged FcγRIIIa (V158); test: SPR capture of Ecoil-tagged FcγRIIIa on Kcoil surfaces; assay type: binding; conditions: for FcγRIIIa capture rate: Ecoil-tagged FcγRIIIa 0.25 μg/mL, 10 μL/min, from 25 s test injection
Summary of the method: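 FcγRIIIa V158 was Ecoil-tagged, expressed transiently in CHO-3E7 and purified by metal affinity. Biacore T100 SPR used CM5 chips in HBS-EP at 25 °C. Kcoil surfaces were amine-coupled Cys-free, thiol-coupled Cys- or amine-coupled dimeric Cys-Kcoil. A short 25 s injection gave the capture rate, assumed constant, to set the injection time for a 20 RU capture. The test was repeated before each batch.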

[4] = test system: Ecoil-EGF; test: SPR capture of Ecoil-EGF on Kcoil surfaces; assay type: binding; conditions: 10 μL/min
Summary of the method: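 Biacore T100 SPR on CM5 dextran chips, HBS-EP running buffer, 25 °C, 10 Hz collection. A test injection gave the Ecoil-EGF capture rate (RU/s), used to capture about 10 RU. Ecoil-EGF was at 0.05 µg/mL on thiol-coupled Kcoil and 0.1 µg/mL on amine-coupled monomeric or dimeric Kcoil. Surfaces were regenerated with two 15 s pulses of 6 M guanidium-HCl.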

[5] = test system: Ecoil peptide; test: SPR Ecoil peptide interaction with grafted Kcoil peptide; assay type: binding; conditions: comparison of the three grafting strategies
[6] = target: dimeric Kcoil–Kcoil peptide (oxidized Cys-Kcoil, linked by a disulfide bond); test: SPR
[7] = target: cysteine-free azidohomoalanine-terminated Kcoil, AhaGG-(KVSALKE)5; test: SPR

Molecule: hEGF: Recombinant human EGF (hEGF, #236-EG)
density on amine surface after 2 h (non-specific adsorption) ([1]; amine surface): 0.50 ± 0.01 pmol/cm^2 | density on thiol surface after 2 h (non-specific adsorption) ([1]; thiol surface): 0.50 ± 0.01 pmol/cm^2 | EC50 [2]: 4 nM

Molecule: AhaGG-(KVSALKE)5 [Cys-free Kcoil]
FcγRIIIa capture rate [3]: 0.06 RU/s | Ecoil-tagged FcγRIIIa capture (in words) ([3]; SPR, 20 RU target): furthest from the 20 RU target | Ecoil-EGF capture rate ([4]; Ecoil-EGF 0.1 μg/mL): 0.32 RU/s

Molecule: CGG-(KVSALKE)5 [Cys-Kcoil]
FcγRIIIa capture rate [3]: 0.57 RU/s | Ecoil-EGF capture rate ([4]; Ecoil-EGF 0.05 μg/mL): 1.32 RU/s | bioavailability (in words) [5]: highest percentage of bioavailability

koff [6]: 0.000468 s⁻¹ | koff [7]: 0.000308 s⁻¹
Molecule: Ac-EVSALEKEVSALEKEVSALEKEVSALEKEVSALEK-NH2 [Ecoil peptide [(EVSALEK)5]]
